# Calls of active or inactive are those of the source. No cut-off for these calls is given here.
# Legend:
# [1] = system: Mycobacterium tuberculosis; experiment: Antimicrobial activity against Mycobacterium tuberculosis H37Rv 9679/00 harboring thyA Thr202Ala single nucleotide polymorphism grown in 7H9 broth assessed as decrease in bacterial growth at 0.125 to 2 ug/ml by spectrophotometry; format: functional, organism-based
# How it was run: (§1)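 PAS growth curves in 7H9 broth with OADC (10%) and Tween 80 (0.05%), 37°C, rolling device. PAS was added at OD600 0.1 to 0, 0.13, 0.25, 0.5, 1.0 and 2.0 mg/liter. OD600 was read daily for 9 consecutive days, in triplicate. Curves are means of three independent experiments.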
# [2] = system: Mycobacterium tuberculosis; experiment: Antimicrobial activity against Mycobacterium tuberculosis Haarlem 9532/03 harboring thyA Thr202Ala single nucleotide polymorphism grown in Lowenstein-Jensen medium; format: functional
# How it was run: (§2)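 PAS MIC by conventional susceptibility testing on Löwenstein-Jensen medium at 0.063, 0.13, 0.25, 0.5 and 1.0 mg/liter PAS. Strains were drawn from the reference collection and cultivated at the Borstel Supranational Reference Laboratory.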
# [3] = system: Mycobacterium tuberculosis; experiment: Antimicrobial activity against Mycobacterium tuberculosis LAM 7968/03 harboring thyA Thr202Ala single nucleotide polymorphism grown in Lowenstein-Jensen medium; format: functional; how it was run: as §2
# [4] = system: Mycobacterium tuberculosis; experiment: Antimicrobial activity against Mycobacterium tuberculosis LAM 8885/05 harboring thyA Thr202Ala single nucleotide polymorphism grown in Lowenstein-Jensen medium; format: functional; how it was run: as §2
# [5] = system: Mycobacterium tuberculosis; experiment: Antimicrobial activity against Mycobacterium tuberculosis Beijing 1934/03 harboring thyA Thr202Ala single nucleotide polymorphism grown in Lowenstein-Jensen medium; format: functional; how it was run: as §2
# [6] = system: Mycobacterium tuberculosis; experiment: Antimicrobial activity against Mycobacterium tuberculosis H37Rv 9679/00 harboring thyA Thr202Ala single nucleotide polymorphism grown in Lowenstein-Jensen medium; format: functional; how it was run: as §2
# [7] = system: Mycobacterium tuberculosis; experiment: Antimicrobial activity against Mycobacterium tuberculosis LAM 7968/03 harboring thyA Thr202Ala single nucleotide polymorphism grown in 7H9 broth assessed as decrease in bacterial growth at 0.125 to 2 ug/ml by spectrophotometry; format: functional, organism-based; how it was run: as §1
# [8] = system: Mycobacterium tuberculosis; experiment: Antimicrobial activity against Mycobacterium tuberculosis LAM 8885/05 harboring thyA Thr202Ala single nucleotide polymorphism grown in 7H9 broth assessed as decrease in bacterial growth at 0.125 to 2 ug/ml by spectrophotometry; format: functional, organism-based; how it was run: as §1
# [9] = system: Mycobacterium tuberculosis; experiment: Antimicrobial activity against Mycobacterium tuberculosis Haarlem 9532/03 harboring thyA Thr202Ala single nucleotide polymorphism grown in 7H9 broth assessed as decrease in bacterial growth at 0.125 to 2 ug/ml by spectrophotometry; format: functional, organism-based; how it was run: as §1
# [10] = system: Mycobacterium tuberculosis; experiment: Antimicrobial activity against Mycobacterium tuberculosis Beijing 1934/03 harboring thyA Thr202Ala single nucleotide polymorphism grown in 7H9 broth assessed as decrease in bacterial growth at 0.125 to 2 ug/ml by spectrophotometry; format: functional, organism-based; how it was run: as §1
smiles,measurement,setting,value
Nc1ccc(C(=O)O)c(O)c1 [AMINOSALICYLIC ACID],Activity,[1],Active
same,MIC,[2],0.5 ng/mL
same,MIC,[3],0.5 ng/mL
same,MIC,[4],0.5 ng/mL
same,MIC,[5],0.5 ng/mL
same,MIC,[6],0.5 ng/mL
same,Activity,[7],Active
same,Activity,[8],Active
same,Activity,[9],Active
same,Activity,[10],Active

# From ChEMBL document CHEMBL1671759, “Thr202Ala in thyA is a marker for the Latin American Mediterranean lineage of the Mycobacterium tuberculosis complex rather than para-aminosalicylic acid resistance” (2010)
